Results reported in PubChem BioAssay AID602315 (Southern Research Specialized Biocontainment Screening …, 2012).
Results filed as inconclusive are left out. Active and inactive are the calls of the source.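 Rule for the calls: active = inhibition of 30% or more at any tested concentration; inactive = the rest, inconclusive results apart.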

biological target: M1-family alanyl aminopeptidase (Plasmodium falciparum 3D7); test: Inhibition of P. falciparum M1 alanyl aminopeptidase – biochemical, QFRET, set 3, counter-screen for PfM17LAP inhibitor project, dose response (AID 602315); settings: recombinant PfM1AAP, H-Leu-NHMec fluorogenic cleavage
Method in brief: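 Times: enzyme–substrate reaction 90 min at room temperature; Material: purified recombinant Plasmodium falciparum M1-family alanyl aminopeptidase (PfM1AAP); Evaluation: % inhibition and fitted IC50; Control set: enzyme-free wells as background reference; Reagent: 0.1 mM H-Leu-NHMec; Technique: fluorescence, ex 370/em 460 nm; Buffer or medium: Tris pH 7.5 buffer with cobalt chloride.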

Row | IC50 | SMILES
1 | 26 µM | CCCCOc1cccc(CC(=O)NO)c1
2 | 20.2 µM | CCC(C)Oc1ccc(CC(=O)NO)cc1 (stereo not drawn)
3 | 16.7 µM | CCCOc1ccc(CC(=O)NO)cc1
4 | 28.2 µM | CCCCOc1ccc(C(C)C(=O)NO)cc1 (stereo not drawn)

same assay, conditions: recombinant PfM1AAP, H-Leu-NHMec fluorogenic cleavage; at 100 µM (top of the series)

Row | inhibition | SMILES
5 | inactive | CCCCOc1ccc(C(C)C(=O)OC)cc1 (stereo not drawn)
6 | inactive | CCCCOc1cccc(CC(=O)OC)c1
7 | inactive | CCCCOc1ccc(C(C)(C)C(=O)NO)cc1
8 | inactive | CCCCOc1ccc(C(C)C(=O)O)cc1 (stereo not drawn)
9 | inactive | CCCCOc1ccc(CN(O)C(=O)c2ccccc2)cc1
10 | inactive | O=C(NO)c1ccc2ccccc2c1
11 | inactive | CN(C)CCOc1ccc(CC(=O)O)cc1
12 | inactive | CCCCOc1ccc(CN(O)C(C)=O)cc1
13 | inactive | CCCCOc1ccc(C(C)(C)C(=O)O)cc1
